Experimental data as given in paper PMC11390321 (Cancer chemotherapy and pharmacology, 2024).

Assays:
[1] = Dose linearity study: single IV dose PK, noncompartmental analysis; assay type: in vivo, female BALB/c mice; conditions: for β, slope of Ln(AUC0-∞) versus Ln(dose): 2–60 mg/kg IV, power model; for AUC(0-inf) / Cmax / Tmax / Vd / half-life / AUC(0-t) / clearance: female, BALB/c, mouse, iv; for AUC(0-inf) / Cmax / Tmax / Vd / half-life / AUC(0-t) / clearance / AUC0-t/dose / AUC0-∞ /dose / AUC0–360/dose / AUCextrap / Cmax/dose / Tlast: plasma; for clearance: CL; for AUC extrapolated beyond 24 h in tissues: tissues with a quantifiable 24 h sample; for 0–24 h feces / 0–24 h urine: unchanged drug
How it was run: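 Single ~30 s tail-vein bolus of test compound in 12% captisol (pH 4, acetic acid), 2.0, 6.0, 20 or 60 mg/kg, female BALB/c mice 5–7 weeks old, N=3 per time point. Plasma and tissues taken 5–1,440 min; pooled 24 h urine/feces from metabolic cages. LC-MS/MS with [D7] internal standard. NCA, Bailer AUC. Dose linearity via slope of Ln AUC0-∞ versus Ln dose against β=1.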

[2] = test system: P-glycoprotein (P-gp/Mdr1); conditions: on the BBB; cited from earlier work

## CNCc1ccc(-c2cc(-c3nc(-c4ccc(S(=O)(=O)C(C)C)cc4)cnc3N)on2)cc1 [berzosertib]
[1]; Brain
  β, slope of Ln(AUC0-∞) versus Ln(dose): 1.17 (95% CI: 0.786 – 1.56)
[1]; Kidney
  β, slope of Ln(AUC0-∞) versus Ln(dose): 1.35 (95% CI: 0.960 – 1.73)
[1]; Lung
  β, slope of Ln(AUC0-∞) versus Ln(dose): 1.30 (95% CI: 0.804 – 1.79)
[1]; across all groups (2–60 mg/kg IV), 0–24 h
  unchanged drug recovered in feces: < 4%
[1]; between 2 and 60 mg/kg IV
  increase in volume of distribution (Vd): more than 3 fold
[1]; 2 mg/kg
  AUC(0-inf): 0.867 µg·h/mL
  Cmax: 1.48 µg/mL
  Tmax: 5 min
  Vd: 8.49 L/kg
  half-life: 2.55 h
[1]; 2 mg/kg, AUC0-t, 2.0 mg/kg IV
  AUC(0-t): 0.765 µg·h/mL
[1]; 2 mg/kg, AUC0–360, plasma, 2.0 mg/kg IV
  AUC(0-t): 0.765 µg·h/mL
[1]; 6 mg/kg
  AUC(0-inf): 2.45 µg·h/mL
  Cmax: 3.47 µg/mL
  Tmax: 5 min
  Vd: 9.63 L/kg
  half-life: 2.73 h
[1]; 6 mg/kg, AUC0-t, 6.0 mg/kg IV
  AUC(0-t): 2.1 µg·h/mL
[1]; 6 mg/kg, AUC0–360, plasma, 6.0 mg/kg IV
  AUC(0-t): 2.1 µg·h/mL
[1]; 20 mg/kg
  AUC(0-inf): 10.2 µg·h/mL
  Cmax: 10.2 µg/mL
  Tmax: 5 min
  Vd: 11.9 L/kg
  half-life: 4.22 h
[1]; 20 mg/kg, AUC0-t, 20 mg/kg IV
  AUC(0-t): 10.1 µg·h/mL
[1]; 20 mg/kg, AUC0–360, plasma, 20 mg/kg IV
  AUC(0-t): 7.07 µg·h/mL
[1]; 20 mg/kg, calculated using AUC0-∞, 20 mg/kg IV
  clearance: 1.96 L/h/kg
[1]; 20 mg/kg, calculated using AUC0–360, 20 mg/kg IV
  clearance: 2.83 L/h/kg
[1]; 60 mg/kg
  AUC(0-inf): 35.4 µg·h/mL
  Cmax: 21.2 µg/mL
  Tmax: 5 min
  Vd: 25.6 L/kg
  half-life: 10.5 h
  AUC extrapolated beyond 24 h in tissues: > 20%
[1]; 60 mg/kg, AUC0-t, 60 mg/kg IV
  AUC(0-t): 29.4 µg·h/mL
[1]; 60 mg/kg, AUC0–360, plasma, 60 mg/kg IV
  AUC(0-t): 15.5 µg·h/mL
[1]; 2.0 mg/kg IV
  AUC0-t/dose: 23.0
  AUC0-∞ /dose: 26.0
  AUC0–360/dose: 23.0
  AUCextrap: 11.7%
  Cmax/dose: 0.738
  Tlast: 360 min
  0–24 h feces: 1.78 % dose
  0–24 h urine: 40.6 % dose
[1]; 6.0 mg/kg IV
  AUC0-t/dose: 21.1
  AUC0-∞ /dose: 24.6
  AUC0–360/dose: 21.1
  AUCextrap: 14.2%
  Cmax/dose: 0.578
  Tlast: 360 min
  0–24 h feces: 3.41 % dose
  0–24 h urine: 49.2 % dose
[1]; 20 mg/kg IV
  AUC0-t/dose: 30.3
  AUC0-∞ /dose: 30.7
  AUC0–360/dose: 21.2
  AUCextrap: 1.39%
  Cmax/dose: 0.512
  0–24 h feces: 1.48 % dose
  0–24 h urine: 55.8 % dose
[1]; 60 mg/kg IV
  AUC0-t/dose: 29.4
  AUC0-∞ /dose: 35.4
  AUC0–360/dose: 15.5
  AUCextrap: 17.0%
  Cmax/dose: 0.353
  0–24 h feces: 2.02 % dose
[1]; 2, 6 and 20 mg/kg groups
  AUC extrapolated beyond 24 h in tissues: < 3%
[1]; 60 mg/kg IV, 60 mg/kg
  0–24 h urine: 28 % dose
[2]
  efflux transporter substrate: substrate
